Bioassay records as filed in PubChem.
Rows were chosen to be rich in hits. Some 5.8% of all compounds tested hit in one or more screens of this group.
RBBP9 inh: human RBBP9 inhibitors, primary screen, biochemical, fluorescence polarization, FP-Rh probe, HTS; Serine hydrolase RBBP9 (Homo sapiens), O75884; recombinant RBBP9; inhibition, % at 7.94 µM; 220,000 tested, 0.2% active; AID 1515, 2009;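 active = inhibition above the campaign mean of all tested compounds plus 3 SD, cut at about 14% in these data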
Target sequence (O75884 whole entry, looked up): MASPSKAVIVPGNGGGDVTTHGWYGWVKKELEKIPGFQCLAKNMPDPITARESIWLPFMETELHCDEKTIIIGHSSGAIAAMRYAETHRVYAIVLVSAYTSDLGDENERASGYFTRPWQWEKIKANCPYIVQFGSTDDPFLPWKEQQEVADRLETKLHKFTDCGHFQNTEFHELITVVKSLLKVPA
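Assay system: recombinant human RBBP9; Reagent: Serine-hydrolase probe FP-Rh, 375 nM pre-mixing; Doses: 7.94 µM single dose, 0.794% DMSO; Incubation: 30 min then 45 min, 25 °C; Detection: fluorescence polarization (mP), excitation 525 nm, emission 598 nm; Evaluation: percent inhibition from mP, scaled between DMSO and no-protein wells.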
14-3-3 Bad PPI: inhibitors of 14-3-3 zeta/Bad binding, primary screen, biochemical, TR-FRET, bovine 14-3-3 zeta; 14-3-3 protein zeta/delta (Bos taurus), P63103; TR-FRET 14-3-3zeta/Dy647-pBad peptide displacement, 1 h; inhibition, % at 21.7 µM; 220,000 tested, 0.71% active;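 active = inhibition above about 70%, limit read from the data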
NCF1 inh: p47phox/p22phox peptide binding inhibitors, primary screen, biochemical, uHTS, NADPH oxidase regulatory subunit; Neutrophil cytosol factor 1 (Homo sapiens), P14598; fluorescence polarization, 2 h; inhibition, % at 24.7 µM; 220,000 tested, 0.53% active; AID 1274, 2008;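 active = inhibition above about 30%, limit read from the data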
Target sequence (P14598 whole entry, looked up): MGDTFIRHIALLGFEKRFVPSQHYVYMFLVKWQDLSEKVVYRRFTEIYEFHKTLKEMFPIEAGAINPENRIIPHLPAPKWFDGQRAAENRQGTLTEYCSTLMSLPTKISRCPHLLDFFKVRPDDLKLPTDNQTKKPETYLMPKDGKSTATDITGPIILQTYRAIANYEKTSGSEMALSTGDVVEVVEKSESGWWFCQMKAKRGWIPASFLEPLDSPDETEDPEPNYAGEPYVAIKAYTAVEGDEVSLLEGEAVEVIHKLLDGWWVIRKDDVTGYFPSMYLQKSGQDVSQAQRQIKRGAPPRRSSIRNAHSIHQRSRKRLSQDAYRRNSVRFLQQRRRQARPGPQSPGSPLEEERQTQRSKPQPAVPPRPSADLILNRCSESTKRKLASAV
WT yeast gro inh: growth inhibition of WT strain, primary screen, mitochondrial fusion inhibitor project, WT and mutant strains, chemical genetic; mitochondrial fusion phenotypic screen; inhibition, % at 10 µM; 190,000 tested, 2.1% active; AID 1362, 2008; in the data active = inhibition above about 58%; tested in S. cerevisiae
ROMK mod: ROMK potassium channel modulators, primary screen, cell-based, thallium flux, MLSMR library; ATP-sensitive inward rectifier potassium channel 1 (Homo sapiens), P48048; Tet-inducible ROMK, thallium flux fluorescence; actives lie on both sides; B-score at 10 µM; 130,000 tested, 2% active;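 active = signal ratio slope over the read window, or its plate-corrected B-score, at least 3 SD from the plate mean, either direction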;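 also: B-score of the F/F0 ratio slope over 7 to 12 s after thallium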
Cl transport mod: KCC2 cotransporter modulators, thallium flux, primary screen, cell-based, HEK293 KCC2, FluoZin-2 fluorescence, MLSMR | Solute carrier family 12 member 5 (Homo sapiens), Q9H2X9 | KCC2 cells, thallium flux FluoZin-2 fluorescence | B-score of Tl+ flux slope (higher = more flux/activation; lower = inhibition) at 10 µM | 190,000 tested, 2.2% active;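 active = thallium flux slope and its plate-corrected score both differing from the plate sample mean at a set confidence after two filtering rounds, in either direction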;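 also: slope of fluorescence scaled to starting intensity during 10 to 20 s after thallium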
Each line names hits and unclear results; the compound was inactive in the other large screens; [ ] = another dose, or the depositor's remark.

CC(Sc1nc2ccccc2n1C)C(=O)NC(c1ccccc1)c1ccccc1 (stereo unspecified)	WT yeast gro inh 59 (no result: ROMK mod)
Cc1ccc2oc(Nc3nc(-c4ccccc4)cc(=O)[nH]3)nc2c1	14-3-3 Bad PPI 88, NCF1 inh 45
CS(=O)(=O)c1ccccc1-c1nc(-c2ccc([N+](=O)[O-])cc2)no1	none
Cc1nn(-c2ccccc2)c(Cl)c1/C=N/NC(=O)c1cccc(S(=O)(=O)N2CCCC2)c1	none (no result: ROMK mod)
CCCn1c(N)c(C(=S)NC(=O)C2CC2)c(=O)n(C)c1=O	Cl transport mod 14 (no result: ROMK mod)
CC1CCN(C(C)C(=O)Nc2ccccc2-c2ccccc2)CC1 (stereo unspecified)	14-3-3 Bad PPI 85, WT yeast gro inh 60 (no result: ROMK mod)
Cc1ccccc1-c1nc(CS(=O)(=O)CC(=O)NCCCN2CCCC2)c(C)o1	none (no result: ROMK mod)
COc1ccc(CN2CCCC(C(=O)c3cccc(OC(C)C)c3)C2)cc1Cn1cccn1 (stereo unspecified)	none
CN1CCN(CCOc2ccc(Cl)c(Cl)c2)CC1	none
CC(=O)Oc1ccc(-c2cccc(C(=O)N(C)c3ccc(O)cc3)c2)cc1	none
COc1ccccc1N1CCN(CCCNC(=O)Nc2ccccc2)CC1	none
C=C(C)COc1ccc(-c2[nH]ncc2-c2ccc(OC)cc2)c(O)c1	none (no result: WT yeast gro inh, ROMK mod)
N#C/C(=C\c1ccc(O)c([N+](=O)[O-])c1)C(=O)NCc1ccccc1	none
CCN(Cc1ccccc1)c1ccc(/C=N/N=C(N)N)cc1	NCF1 inh 47
COc1cc(CN(C)CCc2ccccn2)cc(OC)c1OC	14-3-3 Bad PPI 73.0 (no result: ROMK mod)
COc1ccc(/C=C2\CC/C(=C\c3ccc(OC)cc3OC)C2=O)c(OC)c1	ROMK mod -2.7
CC1(C)CC(=O)C2=C(C1)Nc1cc3c(cc1C2c1ccc2c(c1)OCO2)OCO3 (stereo unspecified)	NCF1 inh 59 (no result: ROMK mod)
O=C1CCCc2cc3c(cc21)CC1(C3)Cc2cc3c(cc2C1)C(=O)CCC3	none (no result: WT yeast gro inh, ROMK mod)
COCCNC(=O)/C(C#N)=C/c1cccs1	none (no result: WT yeast gro inh, ROMK mod)
CCCCc1c(C)nc2c(OC)cccc2c1SCCC(=O)O	NCF1 inh 34
COC(=O)/C=C/c1ccc(OC(=O)OC)c(OC(=O)OC)c1	none (no result: ROMK mod)
COc1ccc(C2=NOC(C(=O)NCc3cccs3)C2)cc1OC (stereo unspecified)	none (no result: Cl transport mod)
CCC(=NCc1ccc(Cl)c(Cl)c1)c1nc(-c2ccco2)oc1O	WT yeast gro inh 67
Cc1ccc(C2NC(c3ccc(C)cc3)C(C)C(=O)C2C)cc1 (stereo unspecified)	none (no result: WT yeast gro inh, ROMK mod)
COC(=O)c1cccc(NC(=O)CSc2nc3cccnc3n2C)c1	ROMK mod -3.4 (no result: 14-3-3 Bad PPI, Cl transport mod)
CCc1c(C)nc(SCc2ccccn2)[nH]c1=O	none
O=c1c2ccccc2sc2nc(C3CCCCC3)n(Cc3ccco3)c(=O)c12	14-3-3 Bad PPI 73.4 (no result: ROMK mod)
CC(NC(=O)Cn1ncc(Cl)c(Cl)c1=O)C12CC3CC(CC(C3)C1)C2 (stereo unspecified)	WT yeast gro inh 64.4
O=C(NN1C(=O)c2ccccc2NC1c1ccc([N+](=O)[O-])o1)c1ccc([N+](=O)[O-])cc1 (stereo unspecified)	none
CC(C)(C)c1ccc(NC(=O)CNC2CCCc3ccccc32)cc1 (stereo unspecified)	WT yeast gro inh 81
Cc1ccc(NNC(=O)C(=O)N2CCCCC2)cc1	WT yeast gro inh 64.4 (no result: ROMK mod)
c1ccc(-c2csc3ncnc(N4CCc5ccccc5C4)c23)cc1	WT yeast gro inh 70
Cc1cc(C)c(C)c(C(=O)CSc2nnc(-c3ccc4[nH]c(C)c(C)c4c3)o2)c1C	14-3-3 Bad PPI 73
OC1CCCN(c2c3c(nc4cc(-c5cccc(Cl)c5)nn24)CCC3)C1 (stereo unspecified)	WT yeast gro inh 67.4 (no result: ROMK mod)
CC(C)Cn1c(N)c(C(=O)NCC2CCCO2)c2nc3ccccc3nc21 (stereo unspecified)	WT yeast gro inh 60
O=c1oc2ccc3ccccc3c2cc1-c1nnc(-c2ccccc2)o1	none
S=C(c1ccc(-c2cccc(Cl)c2)o1)N1CCCCC1	WT yeast gro inh 58.1 (no result: ROMK mod)
CCCCc1ccc(-c2nc(-c3ccncc3)no2)cc1	NCF1 inh 62 (no result: ROMK mod)
CCNC(=S)N/N=C/c1cccc(OCc2c(F)cccc2Cl)c1	WT yeast gro inh 69 (no result: ROMK mod)
Fc1ccc(-c2nnc(Cc3ccc(Cl)cc3)o2)cc1	none (no result: WT yeast gro inh)
CN1CCN(c2ccccc2NC(=O)c2ccc(F)cc2)CC1	none (no result: WT yeast gro inh, ROMK mod)
Clc1ccccc1OCc1nnc2n1CCCCC2	none (no result: WT yeast gro inh, ROMK mod)
C/C(CCc1ccc2c(c1)OCO2)=N\NC(=O)c1ccccc1Br	none
CCn1c(=S)[nH]c2cc(C(=O)OC)ccc2c1=O	Cl transport mod 9.2
CCn1cc(S(=O)(=O)Nc2cc(F)ccc2C)cn1	14-3-3 Bad PPI 92
CCc1cccc(NS(=O)(=O)c2ccc3c(c2)oc(=O)n3C)c1	NCF1 inh 40 (no result: Cl transport mod)
Cc1c(Cl)cccc1Nc1nc(N)nc(CSc2nc3ccccc3s2)n1	WT yeast gro inh 72 (no result: ROMK mod)
O=C(/C=C/c1ccco1)Nc1cccnc1	none
CN1C(=O)/C(=C\C=C2/CCCN2C)N(C)C1=S	none
Cc1cccc(NC(=O)CSc2nc3ccccc3c3nc(CCc4c(C)n[nH]c4C)nn23)c1	none (no result: ROMK mod)
CC(C)(C)c1nc(NC(=O)Nc2ccccc2)sc1Br	WT yeast gro inh 59
CC1CCC(C(C)C)C(OC(=O)CSc2nc(N)cc(=O)[nH]2)C1 (stereo unspecified)	none (no result: ROMK mod)
C/C(=N\Nc1ccc(S(N)(=O)=O)cc1[N+](=O)[O-])c1ccc2c(c1)OCO2	NCF1 inh 37
O=S(=O)(NCCSCc1ccc(Cl)cc1Cl)c1ccc2c(c1)OCCO2	WT yeast gro inh 72.5
Cc1ccc2cc(/C=N/NC(=O)CN3CCCCC3)c(Cl)nc2c1	none
O=C(Nc1cc(Cl)ccc1N1CCCCC1)c1cccs1	none
CCCCOc1ccc(C)cc1CN(CCO)CCO	none
O=[N+]([O-])c1ccc(N/N=C\c2cccn2-c2ccccc2)nc1	NCF1 inh 38.0, WT yeast gro inh 60.6
Cc1ccnc(NC(=O)c2cc(-n3cnnc3)ccc2Cl)c1	none (no result: ROMK mod)
OC1CCCN(c2c3c(nc4cc(-c5cccc(F)c5)nn24)CCCC3)C1 (stereo unspecified)	WT yeast gro inh 69.4
O=C1Nc2ccccc2S/C1=C\C(=O)N1CCCC1	none (no result: ROMK mod)
Cc1ccc(CNCC(O)(c2ccccc2)c2ccc(F)cc2)cc1 (stereo unspecified)	WT yeast gro inh 75 (no result: ROMK mod)
Cc1ccccc1OCC(=O)NNC(=O)CSc1nc(N)cc(N)n1	none
CC(C)c1ccc(-c2noc(C3CCCN(C(=O)c4ccc(F)cc4F)C3)n2)cc1 (stereo unspecified)	WT yeast gro inh 72.3 (no result: ROMK mod)
